# Results published in ChEMBL document CHEMBL1138515, “Synthesis and biological characterization of B-ring amino analogues of potent benzothiadiazine hepatitis C virus polymerase inhibitors” (J Med Chem, 2009).
# Tested on: not listed separately
# Assay: Half life in Sprague-Dawley rat at 5 mg/kg, iv
# Format: ADME, organism-based
# Design: dose 5 mg/kg, route intravenous
# Conditions: in vivo
# Outline: (§1)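 Overnight-fasted Sprague-Dawley rats (n = 3) received a single 5 mg/kg iv or oral dose in DMSO/PEG400 (1:9, v/v). Mean concentrations were fitted multiexponentially. AUC₀₋ₜ was calculated by linear trapezoidal rule and extrapolated to infinity using Cₜ divided by the terminal rate constant.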
row,SMILES,half-life [min]
1,CC(C)CC[C@@]1(NS(C)(=O)=O)C(=O)C(C2=NS(=O)(=O)c3cc(NS(C)(=O)=O)ccc3N2)=C(O)c2ccccc21,12
2,CON[C@]1(CCC(C)C)C(=O)C(C2=NS(=O)(=O)c3cc(NS(C)(=O)=O)ccc3N2)=C(O)c2ccccc21,36

# Tested on: not listed separately
# Assay: Inhibition of HCV1a H77 NS5B assessed as [3H]UTP incorporation into RNA by scintillation counting
# Design: species or system Hepatitis C virus (isolate H77)
# Conditions: not given
# Outline: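 Two-fold serial inhibitor dilutions were preincubated for 15 min at room temperature with NS5B (genotype 1a H77 or genotype 1b BK, 20-50 nM) in 20 mM Tris-Cl pH 7.4, 2 mM MnCl₂, 1 mM DTT, 1 mM EDTA and 60-125 µM GTP. Reactions were started with 20 µM CTP, 20 µM ATP, 1 µM ³H-UTP, 5 nM template RNA and RNase inhibitor, then run 2-4 h at room temperature.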
row,SMILES,IC50 [nM]
1,CC(C)(C)CCC1(NCc2csc3ccccc23)C(=O)C(C2=NS(=O)(=O)c3cc(NS(C)(=O)=O)ccc3N2)=C(O)c2ccccc21 (stereo not given),19
2,CC(C)(C)CCC1(NCc2cccnc2)C(=O)C(C2=NS(=O)(=O)c3cc(NS(C)(=O)=O)ccc3N2)=C(O)c2ccccc21 (stereo not given),10
3,CC(C)(C)CCC1(NCc2ccc(OCc3ccccc3)cc2)C(=O)C(C2=NS(=O)(=O)c3cc(NS(C)(=O)=O)ccc3N2)=C(O)c2ccccc21 (stereo not given),27
4,CC(C)CCC1(NC(N)=O)C(=O)C(C2=NS(=O)(=O)c3cc(NS(C)(=O)=O)ccc3N2)=C(O)c2ccccc21 (stereo not given),27
5,COc1cccc(CNC2(CCC(C)(C)C)C(=O)C(C3=NS(=O)(=O)c4cc(NS(C)(=O)=O)ccc4N3)=C(O)c3ccccc32)c1 (stereo not given),13
6,COc1ccc(CNC2(CCC(C)(C)C)C(=O)C(C3=NS(=O)(=O)c4cc(NS(C)(=O)=O)ccc4N3)=C(O)c3ccccc32)cc1 (stereo not given),13
7,Cc1cc(CNC2(CCC(C)(C)C)C(=O)C(C3=NS(=O)(=O)c4cc(NS(C)(=O)=O)ccc4N3)=C(O)c3ccccc32)n(C)n1 (stereo not given),5
8,CC(C)CC[C@@]1(NS(C)(=O)=O)C(=O)C(C2=NS(=O)(=O)c3cc(NS(C)(=O)=O)ccc3N2)=C(O)c2ccccc21,7
9,CON[C@]1(CCC(C)C)C(=O)C(C2=NS(=O)(=O)c3cc(NS(C)(=O)=O)ccc3N2)=C(O)c2ccccc21,6

# Tested on: Hepatitis C virus
# Assay: Antiviral activity against HCV1a H77 assessed as inhibition of viral replication by cell-based replicon assay
# Format: functional, organism-based, Hepacivirus hominis
# Conditions: genotype 1a H77
# Outline: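 Stable luciferase-reporter subgenomic replicon Huh-7 lines (1a H77; 1b Con1) were seeded at 5000 cells/well in DMEM with 5% FBS. The next day an eight-point half-log dilution series was added from DMSO stocks. After 3 days the cells were lysed, luciferin was added and luminescence was read. EC₅₀ came from percent inhibition of replication at each concentration.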
row,SMILES,EC50 [nM]
1,CC(C)(C)CCC1(NCc2csc3ccccc23)C(=O)C(C2=NS(=O)(=O)c3cc(NS(C)(=O)=O)ccc3N2)=C(O)c2ccccc21 (stereo not given),13
2,CC(C)(C)CCC1(NCc2cccnc2)C(=O)C(C2=NS(=O)(=O)c3cc(NS(C)(=O)=O)ccc3N2)=C(O)c2ccccc21 (stereo not given),15
3,CC(C)(C)CCC1(NCc2ccc(OCc3ccccc3)cc2)C(=O)C(C2=NS(=O)(=O)c3cc(NS(C)(=O)=O)ccc3N2)=C(O)c2ccccc21 (stereo not given),118
4,CC(C)CCC1(NC(N)=O)C(=O)C(C2=NS(=O)(=O)c3cc(NS(C)(=O)=O)ccc3N2)=C(O)c2ccccc21 (stereo not given),576
5,COc1cccc(CNC2(CCC(C)(C)C)C(=O)C(C3=NS(=O)(=O)c4cc(NS(C)(=O)=O)ccc4N3)=C(O)c3ccccc32)c1 (stereo not given),20
6,COc1ccc(CNC2(CCC(C)(C)C)C(=O)C(C3=NS(=O)(=O)c4cc(NS(C)(=O)=O)ccc4N3)=C(O)c3ccccc32)cc1 (stereo not given),13
7,Cc1cc(CNC2(CCC(C)(C)C)C(=O)C(C3=NS(=O)(=O)c4cc(NS(C)(=O)=O)ccc4N3)=C(O)c3ccccc32)n(C)n1 (stereo not given),15
8,CC(C)CC[C@@]1(NS(C)(=O)=O)C(=O)C(C2=NS(=O)(=O)c3cc(NS(C)(=O)=O)ccc3N2)=C(O)c2ccccc21,56
9,CON[C@]1(CCC(C)C)C(=O)C(C2=NS(=O)(=O)c3cc(NS(C)(=O)=O)ccc3N2)=C(O)c2ccccc21,12

# Tested on: not listed separately
# Assay: AUC (0 to infinity) in Sprague-Dawley rat at 5 mg/kg, po
# Format: ADME, organism-based
# Design: time infinity, dose 5 mg/kg, route oral
# Conditions: plasma
# Outline: as §1
row,SMILES,AUC(0-inf) [ng·h/mL]
1,CON[C@]1(CCC(C)C)C(=O)C(C2=NS(=O)(=O)c3cc(NS(C)(=O)=O)ccc3N2)=C(O)c2ccccc21,350

# Tested on: not listed separately
# Assay: Oral bioavailability in Sprague-Dawley rat at 5 mg/kg
# Format: ADME, organism-based
# Conditions: in vivo
# Outline: as §1
row,SMILES,bioavailability [%]
1,CC(C)CC[C@@]1(NS(C)(=O)=O)C(=O)C(C2=NS(=O)(=O)c3cc(NS(C)(=O)=O)ccc3N2)=C(O)c2ccccc21,0
2,CON[C@]1(CCC(C)C)C(=O)C(C2=NS(=O)(=O)c3cc(NS(C)(=O)=O)ccc3N2)=C(O)c2ccccc21,34.1

# Tested on: not listed separately
# Assay: Clearance in Sprague-Dawley rat at 5 mg/kg, iv
# Format: ADME, organism-based
# Design: dose 5 mg/kg, route intravenous
# Conditions: in vivo
# Outline: as §1
row,SMILES,clearance [mL/min/kg]
1,CC(C)CC[C@@]1(NS(C)(=O)=O)C(=O)C(C2=NS(=O)(=O)c3cc(NS(C)(=O)=O)ccc3N2)=C(O)c2ccccc21,71.7
2,CON[C@]1(CCC(C)C)C(=O)C(C2=NS(=O)(=O)c3cc(NS(C)(=O)=O)ccc3N2)=C(O)c2ccccc21,45
